These results are taken from ChEMBL document CHEMBL1649424, “Design, synthesis, and biological activity of novel 5-((arylfuran/1H-pyrrol-2-yl)methylene)-2-thioxo-3-(3-(trifluoromethyl)phenyl)thiazolidin-4-ones as HIV-1 fusion inhibitors targeting gp41” (J Med Chem, 2011).

The test system of series [1] is Human immunodeficiency virus 1. Nature of the series: Antiviral activity against HIV1 3B infected in human MT2 cells assessed as inhibition viral p24 antigen production after 4 days by ELISA. The class given is functional, organism-based. As to conditions: Human immunodeficiency virus 1, 3B, MT2, 96 h. Background: In an ELISA, binding on a coated surface is turned into a signal by an enzyme label.

Series [2] is described as follows: Cytotoxicity against human MT2 cells after 4 days by XTT assay. The format is cell-based. Put shortly: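 Cells (5 × 10⁵/mL) mixed with equal volume of compound at graded concentrations and held 4 days at 37 °C. XTT (1 mg/mL) containing 0.02 μM phenazine methosulphate added, then 4 h at 37 °C. Absorbance read at 450 nm. CC₅₀ by CalcuSyn.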
A short description of series [3]: Selectivity index, ratio of CC50 for human MT2 cells to EC50 for HIV1 3B infected in human MT2 cells. The format is toxicity, cell-based. The settings on record: MT2 cells (CC50) and HIV1 3B infected MT2 cells (EC50). Put shortly: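 Selectivity index taken as MT-2 CC₅₀ (XTT, 4 days) divided by EC₅₀ against HIV-1 IIIB infection (p24 ELISA).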
The test system of series [4] is Human immunodeficiency virus 1. Description: Antiviral activity against HIV1 isolate 92US657 infected in human MT2 cells assessed as inhibition viral p24 antigen production after 4 days by ELISA. The class given is functional, organism-based. The settings on record: Human immunodeficiency virus 1, isolate 92US657, MT2, 96 h.

Molecules are shown by their SMILES.

The term EC50 denotes the concentration at which the effect is half-maximal. By CC50 is commonly meant the concentration at which the toxic effect on the cells reaches its halfway point. Higher therefore signals lower toxicity to the cells. For the molecule `O=C(O)c1cccc(-c2ccc(/C=C3\SC(=S)N(CCc4ccccc4)C3=O)o2)c1O`, the results for the EC50 in series [1] and in series [4] were 61 nM and 477 nM, respectively. The CC50 at 96 h in series [2] turned out to be 16400 nM. The selectivity ratio in series [3] was found to be 269.

As to `O=C(O)c1cccc(-c2ccc(/C=C3\SC(=S)N(CCc4ccccc4)C3=O)o2)c1F`, the concentration for a half-maximal effect (EC50) in series [1] stood at 145 nM; in series [4] it was 1080 nM. This molecule came in with a cytotoxic concentration (CC50) at 96 h in series [2] of 28100 nM. In addition, the selectivity ratio in series [3] was determined as 194.

Regarding `O=C(O)c1cccc(-c2ccc(/C=C3\SC(=S)N(CCc4ccccc4)C3=O)o2)c1Cl`, the half-maximal effective concentration (EC50) in series [1] came out at 74 nM; in series [4], 521 nM. The molecule also had a CC50 at 96 h in series [2] of 30400 nM. Also, the selectivity ratio in series [3] was found to be 411.
